Assay results pooled from the literature.
Each line is one published result; the experiments were not run side by side.
Read-out: cell growth or viability

Structure (SMILES)	cell line	technique	time	endpoint	value
Nc1ccc(/C=C/C(=O)N2CCc3c(oc4c(-c5ccc(F)cc5)cc(-c5ccc(C(=O)N6CCOCC6)nn5)cc34)C2)cn1	ASPC1	CCK-8	72 h	IC50	870 nM
C=CC(=O)NC1CCN(c2ncc3ncnc(Nc4ccc(Oc5ccc6c(c5)ncn6C)c(C)c4)c3n2)CC1	EFM-192A			EC50	28.4 nM
C=C(F)C(=O)N1CCN(c2nc(OC[C@@H]3CCCN3C)nc3c2CCN(c2cccc4cccc(Cl)c24)C3)C[C@@H]1CC#N	ASPC1	ATP luminescence		IC50	2010 nM
COc1cc2nc(N3CCN(C(=O)c4ccco4)CC3)nc(N)c2cc1OC	CNE-2	MTT	48 h	IC50	34800 nM
CCN1[C@@H](C(=O)NC23CCC(C(=O)O)(CC2)CC3)[C@H](c2cccc(Cl)c2F)[C@]2(C(=O)Nc3cc(Cl)ccc32)C12CCCCC2	SW982	resazurin	72 h	GI50	157 nM
Cc1cc(/C=C/C#N)cc(C)c1Nc1ccnc(Nc2ccc(C#N)cc2)n1	CNE-2	MTT	48 h	IC50	18700 nM
CC1(C)CCC2(CC1)N[C@@H](C(=O)N[C@@H]1CC[C@@H](C(N)=O)OC1)[C@H](c1ccnc(Cl)c1F)[C@]21C(=O)Nc2cc(Cl)ccc21	SW982	resazurin	72 h	GI50	21 nM
O=C(NO)c1ccc(CNc2nc3cccc(-c4ccc5c(c4)OCO5)n3n2)cc1	CAKI-1	SRB		GI50	660 nM
Nc1ccc(/C=C/C(=O)NCc2cc3cc(-c4ccc(C(=O)N5CCC(F)(F)CC5)cc4)cc(-c4ccc(F)cc4)c3o2)cn1	ASPC1	CCK-8	72 h	IC50	440 nM
C=CC(=O)N1CCN(c2nc(=O)n(-c3c(C)ccnc3C(C)C)c3nc(-c4c(O)cccc4F)c(F)cc23)[C@@H](C)C1	SW756	ATP luminescence		IC50	111 nM
